Laboratory results taken from ChEMBL document CHEMBL4219101, “Discovery of 18β-glycyrrhetinic acid conjugated aminobenzothiazole derivatives as Hsp90-Cdc37 interaction disruptors that inhibit cell migration and reverse drug resistance” (Bioorg Med Chem, 2018).
Activity calls are given as the source filed them. The calls are words filed in the database; no cut-off is given here.

Legend:
A549 [1] = test: Induction of apoptosis in human A549 cells assessed as necrotic cells at 5 uM after 24 hrs by Annexin-V FITC/propidium iodide staining based flow cytometry (reference value: 2.32%)
A549 [2] = test: Cell cycle arrest in human A549 cells assessed as accumulation at G1 phase at 5 uM after 48 hrs by propidium iodide staining-based flow cytometry (reference value: 70.16%); assay type: functional
A549 [3] = test: Induction of apoptosis in human A549 cells assessed as early apoptotic cells at 5 uM after 24 hrs by Annexin-V FITC/propidium iodide staining based flow cytometry (reference value: 0.080%)
[4] = biological target: Heat shock protein HSP 90-beta/Hsp90 co-chaperone Cdc37 (Homo sapiens) (UniProt P08238+Q16543); test: Inhibition of HSP90beta/Cdc37 interaction in human A549 cells assessed as upregulation of HSP90beta expression at 5 to 10 uM after 24 hrs by Western blot analysis; assay type: cell-based
Outline: (§1)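 A549 cells exposed for 24 h, with geldanamycin as comparator. Whole-cell lysates separated by SDS-PAGE and immunoblotted for the named proteins. β-actin used as reference.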

A549 [5] = test: Cell cycle arrest in human A549 cells assessed as accumulation at S phase at 5 uM after 48 hrs by propidium iodide staining-based flow cytometry (reference value: 19.62%); assay type: functional
[6] = biological target: T1, Heat shock protein HSP90 (Homo sapiens) (UniProt P07900+P08238); test: Inhibition of HSP90 in human A549 cells assessed as downregulation of CDK4 expression after 24 hrs by Western blot analysis; assay type: cell-based
Outline: as §1

[7] = Antiproliferative activity against human NCI-460 cells after 48 hrs by MTT assay; assay type: functional, cell-based; conditions: NCI-460, 48 h
Outline: (§2)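 Cells in log phase seeded at about 1.0 × 10^5 cells/mL in 96-well plates, left 12 h at 37 °C, 5% CO2. Compounds dissolved in DMSO, added at 2.5, 5, 10, 20 and 50 µM, 48 h exposure. Absorbance read at 570/630 nm dual wavelength. Survival expressed relative to negative control. IC50 by Bliss method (n = 5), tests done in triplicate.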

A549 [8] = test: Cell cycle arrest in human A549 cells assessed as accumulation at G1 phase at 10 uM after 48 hrs by propidium iodide staining-based flow cytometry (reference value: 70.16%); assay type: functional
A549 [9] = test: Antiproliferative activity against human A549 cells after 48 hrs by MTT assay; assay type: functional, cell-based; conditions: A549, 48 h
Outline: as §2

A549 [10] = test: Induction of apoptosis in human A549 cells assessed as upregulation of cleaved caspase-9 protein expression after 24 hrs by Western blot analysis; assay type: functional, cell-based
Outline: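 A549 cells exposed to 5 and 10 µM for 24 h. Lysates cleared at 20000g, protein quantified by BCA and equal amounts run on 12% SDS-PAGE, then transferred to PVDF. Blocked in 5% skim milk in TBST. Probed overnight at 4 °C with antibodies to Bcl-2, Bax, caspase-9, caspase-3 and β-actin (loading reference). Chemiluminescent detection. Three independent experiments.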

A549 [11] = test: Induction of apoptosis in human A549 cells assessed as viable cells at 5 uM after 24 hrs by Annexin-V FITC/propidium iodide staining based flow cytometry (reference value: 97.6%); conditions: A549, 24 h
A549 [12] = test: Induction of apoptosis in human A549 cells assessed as necrotic cells at 10 uM after 24 hrs by Annexin-V FITC/propidium iodide staining based flow cytometry (reference value: 2.32%)
[13] = Inhibition of His-tagged full-length Hsp90 (unknown origin)/GST-tagged Cdc37M (unknown origin) interaction after 1 hr by HTRF assay; set-up: species or system Homo sapiens
Outline: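 TR-FRET in PBS containing 400 mM KF, pH 7.3. His-tagged full-length Hsp90 and GST-Cdc37M, each 250 nM final, incubated with compound for 1 h at 37 °C. Anti-GST-Cryptate and anti-6His-XL665 then added for a further 0.5 h at 37 °C. Excitation 320 nm, emission 665/620 nm, reported as ratio ×10,000. Negative and blank controls run in each assay.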

A549 [14] = test: Cell cycle arrest in human A549 cells assessed as accumulation at S phase after 48 hrs by propidium iodide staining-based flow cytometry; assay type: functional
A549 [15] = test: Induction of apoptosis in human A549 cells after 24 hrs by Annexin-V FITC/propidium iodide staining based flow cytometry
A549 [16] = test: Cell cycle arrest in human A549 cells assessed as accumulation at G2 phase at 5 uM after 48 hrs by propidium iodide staining-based flow cytometry (reference value: 10.22%); assay type: functional
HepG2 = test: Antiproliferative activity against human HepG2 cells after 48 hrs by MTT assay; assay type: functional, cell-based; conditions: HepG2, 48 h
Outline: as §2

MCF7 = test: Antiproliferative activity against human MCF7 cells after 48 hrs by MTT assay; assay type: functional, cell-based; conditions: MCF7, 48 h
Outline: as §2

A549 [17] = test: Induction of apoptosis in human A549 cells assessed as increase in intracellular ROS levels after 24 hrs by FITC-DCF-DA-fluorescence based flow cytometry; assay type: functional, cell-based
Outline: (§3)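 A549 cells exposed to 5 and 10 µM for 24 h, untreated cells as control. Collected, washed with ice-cold PBS and loaded with DCFH-DA in cell-free medium for 20 min at 37 °C in the dark, then washed. Fluorescence measured by flow cytometry at 485 nm excitation and 538 nm emission. Mean ± S.D. of three independent experiments.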

[18] = biological target: T1, Heat shock protein HSP90 (Homo sapiens); test: Inhibition of HSP90 in human A549 cells assessed as induction of HSP27 expression after 24 hrs by Western blot analysis; assay type: cell-based
Outline: as §1

A549 [19] = test: Induction of apoptosis in human A549 cells assessed as intracellular ROS levels at 5 uM after 24 hrs by FITC-DCF-DA-fluorescence based flow cytometry (reference value: 0.832%); assay type: functional
Outline: as §3

A549 [20] = test: Induction of apoptosis in human A549 cells assessed as viable cells at 10 uM after 24 hrs by Annexin-V FITC/propidium iodide staining based flow cytometry (reference value: 97.6%); conditions: A549, 24 h
A549 [21] = test: Induction of apoptosis in human A549 cells assessed as early apoptotic cells at 10 uM after 24 hrs by Annexin-V FITC/propidium iodide staining based flow cytometry (reference value: 0.080%)
A549 [22] = test: Cell cycle arrest in human A549 cells assessed as accumulation at S phase at 10 uM after 48 hrs by propidium iodide staining-based flow cytometry (reference value: 19.62%); assay type: functional
[23] = Inhibition of HSP90/Cdc37 interaction in human doxorubicin-resistant NCI-H460 cells assessed as reduction in cell proliferation after 48 hrs by MTT assay; conditions: NCI-H460, 48 h
Outline: as §2

[24] = biological target: T1, Heat shock protein HSP90 (Homo sapiens); test: Inhibition of HSP90 in human A549 cells assessed as induction of HSP70 expression after 24 hrs by Western blot analysis; assay type: cell-based
Outline: as §1

A549 [25] = test: Cell cycle arrest in human A549 cells assessed as accumulation at G2 phase at 10 uM after 48 hrs by propidium iodide staining-based flow cytometry (reference value: 10.22%); assay type: functional

inhibition [4]: Active
inhibition [6]: Dose-dependent effect
IC50 (A549 [9]): 4.04 µM
IC50 [13]: 0.14 µM
IC50 (HepG2): 10.6 µM
IC50 (MCF7): 6.37 µM
inhibition [18]: Dose-dependent effect
inhibition [24]: Dose-dependent effect
SMILES: CCOC(=O)[C@@]1(C)CC[C@]2(C)CC[C@]3(C)C(=CC(=O)[C@@H]4[C@@]5(C)CC[C@H](OC(=O)CCC(=O)Nc6nc7ccc(F)cc7s6)C(C)(C)[C@@H]5CC[C@]43C)[C@@H]2C1
Activity (A549 [1]): 2.18%
Activity (A549 [2]): 52.92%
Activity (A549 [3]): 8.45%
Activity (A549 [5]): 34.09%
IC50 [7]: 7.41 µM
Activity (A549 [8]): 47.14%
Activity (A549 [10]): Dose-dependent effect
viability at 5 µM (A549 [11]): 85.5%
Activity (A549 [12]): 1.15%
Activity (A549 [14]): Dose-dependent effect
Activity (A549 [15]): Dose-dependent effect
Activity (A549 [16]): 12.98%
Activity (A549 [17]): Dose-dependent effect
Activity (A549 [19]): 13.6%
viability at 10 µM (A549 [20]): 78.8%
Activity (A549 [21]): 14%
Activity (A549 [22]): 40.35%
IC50 [23]: 10.1 µM
Activity (A549 [25]): 12.51%
